Test results published in paper PMC11063762 (Molecular Cancer Therapeutics, 2024).
Entries after “also recorded” stand apart in the source; their conditions may differ.

Key:
[1] = system: panel of receptors/transporters (n = 38); test: Off-target selectivity screening, receptor/transporter binding panel; details: up to 10 μmol/L
[2] = system: panel of enzymes (n = 6); test: Off-target selectivity screening, enzyme panel; format: biochemical; details: up to 10 μmol/L
[3] = Long-term chemical stability at ambient conditions; format: physicochemical
[4] = Particle size by dynamic light scattering; format: physicochemical; details: 5% aqueous mannitol, monomodal
[5] = molecular target: cathepsin S (CTSS) (Homo sapiens, UniProt P25774); test: Enzyme-mediated metabolism of SDX-7320 in vitro; format: in vitro ADME; details: 0.5 mg/mL SDX-7320, 37°C, LC/MS
Chain of cathepsin S (CTSS) (P25774 115-331): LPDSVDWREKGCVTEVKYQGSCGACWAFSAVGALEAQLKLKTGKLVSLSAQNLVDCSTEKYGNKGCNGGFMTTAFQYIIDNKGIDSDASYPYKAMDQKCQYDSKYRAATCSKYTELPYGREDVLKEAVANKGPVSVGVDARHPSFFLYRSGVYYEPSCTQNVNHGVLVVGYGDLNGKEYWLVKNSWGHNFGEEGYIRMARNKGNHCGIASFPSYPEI

[6] = system: cathepsin isoforms L, H, C, K, and B; test: Enzyme-mediated metabolism of SDX-7320 in vitro; format: in vitro ADME, human; details: 0.5 mg/mL SDX-7320, 37°C, LC/MS
[7] = molecular target: T1, METAP2 (Homo sapiens, UniProt P50579); test: In vitro competition binding to METAP2; details: competition with biotinylated SDX-9280
T1 sequence (P50579 whole entry): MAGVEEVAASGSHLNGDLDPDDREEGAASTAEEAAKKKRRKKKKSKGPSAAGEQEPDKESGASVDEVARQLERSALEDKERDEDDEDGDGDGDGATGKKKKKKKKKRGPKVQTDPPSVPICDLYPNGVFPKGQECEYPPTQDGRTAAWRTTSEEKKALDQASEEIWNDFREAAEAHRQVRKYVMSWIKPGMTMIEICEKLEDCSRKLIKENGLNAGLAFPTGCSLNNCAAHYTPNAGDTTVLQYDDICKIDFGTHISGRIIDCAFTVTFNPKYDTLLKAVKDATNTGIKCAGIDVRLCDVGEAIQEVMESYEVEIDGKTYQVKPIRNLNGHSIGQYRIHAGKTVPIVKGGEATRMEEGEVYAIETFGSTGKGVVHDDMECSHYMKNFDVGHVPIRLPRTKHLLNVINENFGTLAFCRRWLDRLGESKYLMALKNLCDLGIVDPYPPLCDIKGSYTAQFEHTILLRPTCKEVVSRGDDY

[8] = molecular target: T1, METAP2; test: METAP2 aminopeptidase enzyme activity assay; format: biochemical
[9] = CNS exposure; format: in vivo; details: rat, intravenous, equimolar small molecule doses
Procedure, shortened: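 Plasma and CSF levels of the small-molecule inhibitor were measured in rats after intravenous dosing of the polymer conjugate, the free inhibitor or a comparator inhibitor, all at equimolar small-molecule doses. CSF was sampled near plasma Tmax. For the rapidly metabolised comparator, its active metabolite (M-IV) was measured rather than the parent.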

[10] = Rat functional observation battery; format: in vivo; details: single dose 3, 10 and 30 mg/kg, 12 and 36 hours post-dose, GLP
Procedure, shortened: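 Under GLP, male experimentally naïve CD [Crl:CD(SD)] rats, about 8 weeks old, received a single s.c. dose of 3, 10 or 30 mg/kg (ten/group). A functional observation battery was run pre-dose (day −1) and at 12 and 36 h post-dose. Mortality, clinical observations and body weights were also recorded.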

[11] = system: EO771 tumors; test: EO771 triple-negative breast cancer allograft model; format: in vivo, mouse; details: 24 mg/kg SC, Q4D
Procedure, shortened: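 Female C57Bl/6j mice, ovariectomized at 4 weeks, had EO771 cells implanted into the fourth mammary fat pad at about 18 weeks under ether anesthesia. At about 20 mm3, mice (8/group) began s.c. vehicle (5% mannitol/water, Q4D) or test compound (24 mg/kg, Q4D × 4). Tumors were excised on day 15 and formalin-fixed, paraffin-embedded. Sections were immunostained for Ki67 or CD31, scored as positive cells per tissue area. Volume: two-way ANOVA with Sidak. Staining: unpaired t test.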

[12] = system: MDA-MB-231 tumors; test: MDA-MB-231 TNBC model in chick embryos; format: in vivo, chick embryo; details: 15, 90 μg
Procedure, shortened: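 MDA-MB-231 cells were inoculated into fertilized White Leghorn eggs on embryonic day E9. From E11, embryos received vehicle, test compound (15 or 90 μg, every four days, two doses) or paclitaxel positive control (2.1 μg, every other day, four doses). Metastatic invasion into the lower chorioallantoic membrane was assessed. Tumors were dissected on E19.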

[13] = system: BT-474 tumors; test: BT-474 HER-2+, estrogen receptor-positive breast cancer xenograft model; format: in vivo, mouse; details: 6, 12 mg/kg, s.c., every four days
Procedure, shortened: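 Female athymic nude mice got a 90-day 0.72 mg β-estradiol pellet s.c. Three days later, 2 × 10^7 cells in 50% Matrigel/50% RPMI1640 went into the fourth mammary fat pad. Mice were randomized at tumors >95 mm3 (8/group). Test compound, freshly prepared in 5% mannitol/water, was given s.c. Q4D × 9. Tumor volume was analysed by mixed-effects model with Dunnett comparisons.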

[14] = system: BT-474 tumors; test: RNA sequencing of BT-474 xenograft tumors; format: in vivo, mouse; details: 12 mg/kg, RNA-seq versus vehicle
Procedure, shortened: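 Orthotopic BT-474 tumors came from estrogen-supplemented nude mice dosed s.c. every four days with 12 mg/kg test compound (n = 5) or vehicle (n = 6). At necropsy, tumor portions were snap-frozen and stored at −80°C for RNA isolation and sequencing. Differentially expressed genes versus vehicle were identified, then pathway enrichment analysis was run (pathways with P ≤ 0.01 reported).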

[15] = molecular target: METAP1 (Homo sapiens, UniProt P53582); test: METAP1 aminopeptidase enzyme activity assay; format: biochemical; details: up to 1000 nmol/L
[16] = system: HUVEC; test: HUVEC proliferation; format: cell-based, human; details: 72 hours
Procedure, shortened: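 HUVEC were grown in EBM-2/EGM-2 with 2% FBS and 2X gentamicin, seeded at 5,000 cells/well and left overnight. Compounds were diluted in DMSO, then in the same medium (final DMSO 0.1%). After 72 h at 37°C, CellTiter 96 Aqueous One reagent was added for 3 h at 37°C and A490 read. The mean A490 of highest-concentration wells was subtracted, and IC50 came from a four-parameter variable-slope log(inhibitor)-response fit.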

[17] = system: B16-F10 melanoma cells; test: B16-F10 syngeneic lung metastasis model; format: in vivo, mouse; details: TNP-470 30 mg/kg every other day x 6, day 15
Procedure, shortened: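 Female C57BL/6NTac mice (8/group) received B16-F10 melanoma cells by tail vein. Cells were grown in DMEM with 5% FBS at 37°C under 5% CO2. Dosing began 24 h after injection: saline vehicle, test compound 25 mg/kg Q4D × 3, and a reference METAP2 inhibitor 30 mg/kg Q2D × 6. Lungs were excised on day 15 and visible metastases counted by stereomicroscope. Two-tailed Student t test.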

[18] = cited from earlier work

With CO[C@@H]1[C@H](OC(=O)N[C@H]2CC[C@H](N)CC2)CC[C@]2(CO2)[C@H]1[C@@]1(C)O[C@@H]1CC=C(C)C.O=S(=O)(O)c1ccccc1 (relative stereo) [SDX-9402, Fumagill-6-yl N-(trans-4-aminocyclohexyl)carbamate benzenesulfonic acid salt] the “Off-target activity at receptors/transporters” value [1] was “No effect was observed” and the “Off-target activity at enzymes” value [2] was “No effect was observed”.

With “Glycine, N-(2-methyl-1-oxo-2-propen-1-yl)glycyl-L-phenylalanyl-L-leucyl-, 4-nitrophenyl ester, polymer with N-(2-hydroxypropyl)-2-methyl-2-propenamide, reaction products with (3R,4S,5S,6R)-5-methoxy-4-[(2R,3R)-2-methyl-3-(3-methyl-2-buten-1-yl)-2-oxiranyl]-1-oxaspiro[2.5]oct-6-yl N-(trans-4-aminocyclohexyl)carbamate [SDX-7320]” the long-term chemical stability [3] was greater than 48 months, the “particle size distribution Z-average” value [4] was 10 nm and the “release of SDX-7539 from SDX-7320 by cathepsin S” value [5] was “most active isoform; also recorded: highest activity”. The “release of SDX-7539 from SDX-7320 by cathepsins L, H, C, K, and B” value [6] was “catalytic activity against SDX-7320”, the “binding to METAP2 by competition ELISA” value [7] was “inactive” and the “Inhibition of METAP2 aminopeptidase enzyme activity” value ([8]; up to 10 μg/ml) was “inactive”. For the same compound, the “CSF levels of SDX-7539 when dosed as the PDC compared with unconjugated small molecule or TNP-470” value [9] was “marked reduction in CSF levels”, the “neurobehavioral FOB findings” value [10] was “No signs of abnormal CNS-related behavioral toxicity; also recorded: no significant behavioral abnormalities” and the EO771 tumor growth [11] was “significantly inhibited tumor growth”. For the same compound, the “CD31 staining of dissected EO771 tumors” value ([11]; anti-angiogenic activity) was “reduced staining”, the “Ki67 staining of dissected EO771 tumors” value ([11]; anti-proliferative activity) was “reduced staining” and the “metastasis of MDA-MB-231 tumors (human DNA in lower chorioallantoic membrane)” value ([12]; every four days, two doses) was “significantly inhibited metastasis”. For the same compound, the “MDA-MB-231 tumor blood vessel density (angiogenesis)” value ([12]; two days prior to termination) was “significant decrease in blood vessel density”, the “inhibition of BT-474 tumor growth” value [13] was “significant, dose-dependent inhibition” and the “expression of hypoxia-regulated genes including HIF1α in BT-474 tumors” value [14] was “significantly reduced”.

In the case of CO[C@@H]1[C@H](OC(=O)NC(=O)CCl)CC[C@]2(CO2)[C@H]1[C@@]1(C)O[C@@H]1CC=C(C)C [TNP-470, O-(chloroacetyl-carbamoyl) fumagillol], the “time dependence of IC50 against METAP2” value ([8]; hallmark of irreversible enzyme inhibitors) is reported as “time-dependent shifts in IC50”, the “Inhibition of METAP1 aminopeptidase activity” value [15] is reported as “neither compound inhibited METAP1” and the “fold less potent than SDX-7539 in HUVEC growth” value [16] is reported as “approximately 3 fold”. For the same compound, the “outgrowth of B16-F10 melanoma cells in the lungs” value [17] was “identical degree of inhibition” and the “potency in vitro, fold higher than the natural product fumagillin” value [18] was 50 fold.
